pIC50, pKi: −log10 of the molar value. Values after ≈ are worked out from the molar mass of the structure shown.
Experiments:
MT4 = experiment: In vitro anti-HIV activity in MT-4 cells by using an HIV cytopathic assay; format: functional; settings: Homo sapiens, read-out: ED50 (the source's name)
Method in brief: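 HIV cytopathic assay in MT-4 cells, with cell protection quantified by the vital dye XTT. ED50 (µg/mL), the 50% inhibitory concentration, was calculated from the percent cytoprotection for each compound.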

[1] = target: T1, Human immunodeficiency virus type 1 protease (Human immunodeficiency virus 1, UniProt Q72874); experiment: Inhibitory activity against purified HIV-1 protease expressed in Escherichia coli in sensitive fluorometric assay
[2] = target: T1, Human immunodeficiency virus type 1 protease; experiment: inhibitory activity against purified HIV-1 protease in a standardized spectrophotometric assay expressed in E. coli; ni=no inhibition
Method in brief: (§1)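 Recombinant HIV-1 protease, cloned and heterologously expressed in E. coli, then purified. Inhibition was measured in a standardized spectrophotometric protease assay and reported as IC50 values.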

[3] = target: T1, Human immunodeficiency virus type 1 protease; experiment: inhibitory activity against purified HIV-1 protease in a standardized spectrophotometric assay expressed in Escherichia coli
[4] = target: T1, Human immunodeficiency virus type 1 protease; experiment: inhibitory activity against purified HIV-1 protease in a standardized spectrophotometric assay expressed in E. coli; ni= no inhibition; method in brief: as §1
[5] = target: T1, Human immunodeficiency virus type 1 protease; experiment: inhibitory activity against purified HIV-1 protease in a standardized spectrophotometric assay expressed in E. inhibition; method in brief: as §1
[6] = target: T1, Human immunodeficiency virus type 1 protease; experiment: Inhibitory activity against purified HIV-1 protease in a standardized spectrophotometric assay expressed in E. uM; method in brief: as §1
[7] = target: T1, Human immunodeficiency virus type 1 protease; experiment: inhibitory activity against purified HIV-1 protease in a standardized spectrophotometric assay expressed in E. coli; ni = no inhibition; method in brief: as §1

Structure (SMILES) | pKi [1] | IC50 [2] | further results
CNC(=O)[C@@H](NC(=O)[C@H](OCc1ccccc1)[C@H](O)[C@@H](O)[C@@H](OCc1ccccc1)C(=O)N[C@H](C(=O)NC)C(C)C)C(C)C | 9.40 | – | EC50 (MT4): 0.9 µg/mL (≈ 1.46 µM)
O=C(NCc1ccccn1)[C@H](OCc1ccccc1)[C@H](O)[C@@H](O)[C@@H](OCc1ccccc1)C(=O)NCc1ccccn1 | – | Not Active | –
CNC(=O)[C@@H](NC(=O)[C@H](OCc1ccccc1)[C@H](O)[C@@H](O)[C@@H](OCc1ccccc1)C(=O)N[C@H](C(=O)NC)c1ccccc1)c1ccccc1 | – | Not Active | –
O=C(NCCO)[C@H](OCc1ccccc1)[C@H](O)[C@@H](O)[C@@H](OCc1ccccc1)C(=O)NCCO | – | Not Active | –
COC(=O)[C@@H](NC(=O)[C@H](OCc1ccccc1)[C@H](O)[C@@H](O)[C@@H](OCc1ccccc1)C(=O)N[C@H](C(=O)OC)C(C)C)C(C)C | – | – | pIC50 [3]: 5.30
O=C(NCc1cncs1)[C@H](OCc1ccccc1)[C@H](O)[C@@H](O)[C@@H](OCc1ccccc1)C(=O)NCc1cncs1 | 5.15 | – | –
CNC(=O)[C@H](Cc1ccccc1)NC(=O)[C@H](OCc1ccccc1)[C@H](O)[C@@H](O)[C@@H](OCc1ccccc1)C(=O)N[C@@H](Cc1ccccc1)C(=O)NC | 6.85 | Not Active | –
O=C(NCc1c(F)cccc1Cl)[C@H](OCc1ccccc1)[C@H](O)[C@@H](O)[C@@H](OCc1ccccc1)C(=O)NCc1c(F)cccc1Cl | 5.70 | – | –
COC(=O)[C@H](Cc1ccccc1)NC(=O)[C@H](OCc1ccccc1)[C@H](O)[C@@H](O)[C@@H](OCc1ccccc1)C(=O)N[C@@H](Cc1ccccc1)C(=O)OC | – | – | IC50 [4]: Not Active
O=C(NCc1cccnc1)[C@H](OCc1ccccc1)[C@H](O)[C@@H](O)[C@@H](OCc1ccccc1)C(=O)NCc1cccnc1 | – | Not Active | –
CC(C)[C@@H](CO)NC(=O)[C@H](OCc1ccccc1)[C@H](O)[C@@H](O)[C@@H](OCc1ccccc1)C(=O)N[C@H](CO)C(C)C | – | – | IC50 [5]: Not Active
Cc1c(O)cccc1NC(=O)[C@H](OCc1ccccc1)[C@H](O)[C@@H](O)[C@@H](OCc1ccccc1)C(=O)Nc1cccc(O)c1C | – | – | IC50 [6]: Not Active
CNC(=O)[C@H](CCSC)NC(=O)[C@H](OCc1ccccc1)[C@H](O)[C@@H](O)[C@@H](OCc1ccccc1)C(=O)N[C@@H](CCSC)C(=O)NC | 6.18 | – | –
COC(=O)[C@H](CC(C)C)NC(=O)[C@H](OCc1ccccc1)[C@H](O)[C@@H](O)[C@@H](OCc1ccccc1)C(=O)N[C@@H](CC(C)C)C(=O)OC | – | Not Active | –
CNC(=O)[C@H](Cc1ccc(O)cc1)NC(=O)[C@H](OCc1ccccc1)[C@H](O)[C@@H](O)[C@@H](OCc1ccccc1)C(=O)N[C@@H](Cc1ccc(O)cc1)C(=O)NC | 5.30 | – | IC50 [4]: Not Active
CNC(=O)C(NC(=O)[C@H](OCc1ccccc1)[C@H](O)[C@@H](O)[C@@H](OCc1ccccc1)C(=O)NC(C(=O)NC)c1cccc(F)c1)c1cccc(F)c1 (stereo partly drawn) | 7.09 | Not Active | –
O=C(NCc1ccncc1)[C@H](OCc1ccccc1)[C@H](O)[C@@H](O)[C@@H](OCc1ccccc1)C(=O)NCc1ccncc1 | – | Not Active | –
CNC(=O)C(NC(=O)[C@H](OCc1ccccc1)[C@H](O)[C@@H](O)[C@@H](OCc1ccccc1)C(=O)NC(C(=O)NC)[C@@H](C)O)[C@H](C)O (stereo partly drawn) | 6.30 | Not Active | –
Cc1cc(O)ccc1NC(=O)[C@H](OCc1ccccc1)[C@H](O)[C@@H](O)[C@@H](OCc1ccccc1)C(=O)Nc1ccc(O)cc1C | – | – | IC50 [6]: Not Active
CC(C)[C@H](NC(=O)[C@H](OCc1ccccc1)[C@H](O)[C@@H](O)[C@@H](OCc1ccccc1)C(=O)N[C@H](C(=O)OCc1ccccc1)C(C)C)C(=O)OCc1ccccc1 | – | – | IC50 [7]: Not Active
Cc1ccc(NC(=O)[C@H](OCc2ccccc2)[C@H](O)[C@@H](O)[C@@H](OCc2ccccc2)C(=O)Nc2ccc(C)cc2O)c(O)c1 | – | – | IC50 [6]: Not Active
CC[C@@H](C)C(NC(=O)[C@H](OCc1ccccc1)[C@H](O)[C@@H](O)[C@@H](OCc1ccccc1)C(=O)NC(C(=O)NC)[C@@H](C)CC)C(=O)NC (stereo partly drawn) | 9.05 | – | EC50 (MT4): 1 µg/mL (≈ 1.56 µM)
O=C(N[C@@H]1c2ccccc2C[C@@H]1O)[C@H](OCc1ccccc1)[C@H](O)[C@@H](O)[C@@H](OCc1ccccc1)C(=O)N[C@H]1c2ccccc2C[C@H]1O | 9.70 | – | EC50 (MT4): 0.06 µg/mL (≈ 0.0919 µM)
O=C(NC1c2ccccc2CC1O)[C@H](OCc1ccccc1)[C@H](O)[C@@H](O)[C@@H](OCc1ccccc1)C(=O)N[C@H]1c2ccccc2C[C@H]1O (single isomer, unassigned) | – | Not Active | –
CC(C)(C)NC(=O)[C@@H]1CN(Cc2cccnc2)CCN1C[C@@H](O)C[C@@H](Cc1ccccc1)C(=O)N[C@H]1c2ccccc2C[C@H]1O.O [INDINAVIR] | – | – | EC50 (MT4): 0.04 µg/mL
CC(C)c1nc(CN(C)C(=O)N[C@H](C(=O)N[C@@H](Cc2ccccc2)C[C@H](O)[C@H](Cc2ccccc2)NC(=O)OCc2cncs2)C(C)C)cs1 [RITONAVIR] | – | – | EC50 (MT4): 0.05 µg/mL (≈ 0.0694 µM)

Reference: ChEMBL document CHEMBL1131116, “Design and synthesis of new potent C2-symmetric HIV-1 protease inhibitors. Use of L-mannaric acid as a peptidomimetic scaffold” (J Med Chem, 1998)
